Source: PMC6683736 (The Journal of Cell Biology, 2019)

B1: 414–871: C-terminal half of SGEF: DH-PH domain, SH3 domain and PBM (protein, UniProt Q96DR7 414-871, looked up, fragment)
chain: LRSTWSQLSAVKRKGLSQTVSQEERKRQEAIFEVISSEHSYLLSLEILIRMFKNSKELSDTMTKTERHHLFSNITDVCEASKKFFIELEARHQNNIFIDDISDIVEKHTASTFDPYVKYCTNEVYQQRTLQKLLATNPSFKEVLSRIESHEDCRNLPMISFLILPMQRVTRLPLLMDTICQKTPKDSPKYEVCKRALKEVSKLVRLCNEGARKMERTEMMYTINSQLEFKIKPFPLVSSSRWLVKRGELTAYVEDTVLFSRRTSKQQVYFFLFNDVLIITKKKSEESYNVNDYSLRDQLLVESCDNEELNSSPGKNSSTMLYSRQSSASHLFTLTVLSNHANEKVEMLLGAETQSERARWITALGHSSGKPPADRTSLTQVEIVRSFTAKQPDELSLQVADVVLIYQRVSDGWYEGERLRDGERGWFPMECAKEITCQATIDKNVERMGRLLGLETNV
B2: SGEF 1–350: SGEF deletion mutant 1–350 (protein)
chain: MDGESEVDFSSNSITPLWRRRSIPQPHQVLGRSKPRPQSYQSPNGLLITDFPVEDGGTLLAAQIPAQVPTASDSRTVHRSPLLLGAQRRAVANGGTASPEYRAASPRLRRPKSPKLPKAVPGGSPKSPANGAVTLPAPPPPPVLRPPRTPNAPAPCTPEEDLTGLTASPVPSPTANGLAANNDSPGSGSQSGRKAKDPERGLFPGPQKSSSEQKLPLQRLPSQENELLENPSVVLSTNSPAALKVGKQQIIPKSLASEIKISKSNNQNVEPHKRLLKVRSMVEGLGGPLGHAGEESEVDNDVDSPGSLRRGLRSTSYRRAVVSGFDFDSPTSSKKKNRMSQPVLKVVMED
modifications: left off: myc (inferred from the legend of Figure 2), end not stated, kept
B3: Gly 45 residue for Pro: SGEF with Gly 45 replaced by Pro (protein, UniProt Q96DR7 1-871, looked up, variant G45P)
Rho guanine nucleotide …: MDGESEVDFSSNSITPLWRRRSIPQPHQVLGRSKPRPQSYQSPNPLLITDFPVEDGGTLLAAQIPAQVPTASDSRTVHRSPLLLGAQRRAVANGGTASPEYRAASPRLRRPKSPKLPKAVPGGSPKSPANGAVTLPAPPPPPVLRPPRTPNAPAPCTPEEDLTGLTASPVPSPTANGLAANNDSPGSGSQSGRKAKDPERGLFPGPQKSSSEQKLPLQRLPSQENELLENPSVVLSTNSPAALKVGKQQIIPKSLASEIKISKSNNQNVEPHKRLLKVRSMVEGLGGPLGHAGEESEVDNDVDSPGSLRRGLRSTSYRRAVVSGFDFDSPTSSKKKNRMSQPVLKVVMEDKEKFSSLGRIKKKMLKGQGTFDGEENAVLYQNYKEKALDIDSDEESEPKEQKSDEKIVIHHKPLRSTWSQLSAVKRKGLSQTVSQEERKRQEAIFEVISSEHSYLLSLEILIRMFKNSKELSDTMTKTERHHLFSNITDVCEASKKFFIELEARHQNNIFIDDISDIVEKHTASTFDPYVKYCTNEVYQQRTLQKLLATNPSFKEVLSRIESHEDCRNLPMISFLILPMQRVTRLPLLMDTICQKTPKDSPKYEVCKRALKEVSKLVRLCNEGARKMERTEMMYTINSQLEFKIKPFPLVSSSRWLVKRGELTAYVEDTVLFSRRTSKQQVYFFLFNDVLIITKKKSEESYNVNDYSLRDQLLVESCDNEELNSSPGKNSSTMLYSRQSSASHLFTLTVLSNHANEKVEMLLGAETQSERARWITALGHSSGKPPADRTSLTQVEIVRSFTAKQPDELSLQVADVVLIYQRVSDGWYEGERLRDGERGWFPMECAKEITCQATIDKNVERMGRLLGLETNV
B4: T49A (protein, UniProt Q96DR7 1-871, looked up, variant T49A)
Rho guanine nucleotide …: MDGESEVDFSSNSITPLWRRRSIPQPHQVLGRSKPRPQSYQSPNGLLIADFPVEDGGTLLAAQIPAQVPTASDSRTVHRSPLLLGAQRRAVANGGTASPEYRAASPRLRRPKSPKLPKAVPGGSPKSPANGAVTLPAPPPPPVLRPPRTPNAPAPCTPEEDLTGLTASPVPSPTANGLAANNDSPGSGSQSGRKAKDPERGLFPGPQKSSSEQKLPLQRLPSQENELLENPSVVLSTNSPAALKVGKQQIIPKSLASEIKISKSNNQNVEPHKRLLKVRSMVEGLGGPLGHAGEESEVDNDVDSPGSLRRGLRSTSYRRAVVSGFDFDSPTSSKKKNRMSQPVLKVVMEDKEKFSSLGRIKKKMLKGQGTFDGEENAVLYQNYKEKALDIDSDEESEPKEQKSDEKIVIHHKPLRSTWSQLSAVKRKGLSQTVSQEERKRQEAIFEVISSEHSYLLSLEILIRMFKNSKELSDTMTKTERHHLFSNITDVCEASKKFFIELEARHQNNIFIDDISDIVEKHTASTFDPYVKYCTNEVYQQRTLQKLLATNPSFKEVLSRIESHEDCRNLPMISFLILPMQRVTRLPLLMDTICQKTPKDSPKYEVCKRALKEVSKLVRLCNEGARKMERTEMMYTINSQLEFKIKPFPLVSSSRWLVKRGELTAYVEDTVLFSRRTSKQQVYFFLFNDVLIITKKKSEESYNVNDYSLRDQLLVESCDNEELNSSPGKNSSTMLYSRQSSASHLFTLTVLSNHANEKVEMLLGAETQSERARWITALGHSSGKPPADRTSLTQVEIVRSFTAKQPDELSLQVADVVLIYQRVSDGWYEGERLRDGERGWFPMECAKEITCQATIDKNVERMGRLLGLETNV
B5: SGEF ΔETNV: SGEF with deletion of the PBM, 1–867 (protein)
chain: MDGESEVDFSSNSITPLWRRRSIPQPHQVLGRSKPRPQSYQSPNGLLITDFPVEDGGTLLAAQIPAQVPTASDSRTVHRSPLLLGAQRRAVANGGTASPEYRAASPRLRRPKSPKLPKAVPGGSPKSPANGAVTLPAPPPPPVLRPPRTPNAPAPCTPEEDLTGLTASPVPSPTANGLAANNDSPGSGSQSGRKAKDPERGLFPGPQKSSSEQKLPLQRLPSQENELLENPSVVLSTNSPAALKVGKQQIIPKSLASEIKISKSNNQNVEPHKRLLKVRSMVEGLGGPLGHAGEESEVDNDVDSPGSLRRGLRSTSYRRAVVSGFDFDSPTSSKKKNRMSQPVLKVVMEDKEKFSSLGRIKKKMLKGQGTFDGEENAVLYQNYKEKALDIDSDEESEPKEQKSDEKIVIHHKPLRSTWSQLSAVKRKGLSQTVSQEERKRQEAIFEVISSEHSYLLSLEILIRMFKNSKELSDTMTKTERHHLFSNITDVCEASKKFFIELEARHQNNIFIDDISDIVEKHTASTFDPYVKYCTNEVYQQRTLQKLLATNPSFKEVLSRIESHEDCRNLPMISFLILPMQRVTRLPLLMDTICQKTPKDSPKYEVCKRALKEVSKLVRLCNEGARKMERTEMMYTINSQLEFKIKPFPLVSSSRWLVKRGELTAYVEDTVLFSRRTSKQQVYFFLFNDVLIITKKKSEESYNVNDYSLRDQLLVESCDNEELNSSPGKNSSTMLYSRQSSASHLFTLTVLSNHANEKVEMLLGAETQSERARWITALGHSSGKPPADRTSLTQVEIVRSFTAKQPDELSLQVADVVLIYQRVSDGWYEGERLRDGERGWFPMECAKEITCQATIDKNVERMGRLLGL
modifications: left off: myc (inferred from the legends of Figures 1 and 2), end not stated, kept

Assays:
Xenopus embryos = assay: Junctional localization in gastrula-stage embryos; format: in vivo, Xenopus laevis; details: live confocal, mNeon-tagged
Method in brief: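 Embryos were microinjected in the animal hemisphere with mRNAs, either at the two-cell stage (each cell twice) or at the four-cell stage (once). They were raised to gastrula stage (10.5–12) and live-imaged by confocal. mNeon-tagged protein was coexpressed with BFP-ZO-1 (tight junction marker) and PLEKHA7-mCherry (adherens junction marker), and the junctional-to-cytosolic intensity ratio was quantified.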

Dlg1 = assay: Coimmunoprecipitation of SGEF constructs with GFP-Dlg1, HEK293FT lysates; format: binding, Mouse; details: GFP-trap nanobodies, WB
Method in brief: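 HEK293FT cells were co-transfected by calcium phosphate; medium was changed at 24 h and cells harvested at 48 h. Lysis was in Tris-HCl pH 7.4, MgCl2, 150 mM NaCl, 1% Triton X-100 and protease inhibitors. Equal protein was incubated with GFP-Trap beads for 1 h at 4°C, washed four times, then immunoblotted with anti-GFP and anti-myc (or anti-His).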

Scribble = assay: Coimmunoprecipitation of SGEF constructs with GFP-Scribble, HEK293FT lysates; format: binding, Human; details: GFP-trap nanobodies, WB

| Molecule | localization at apical junctional complex (Xenopus embryos) | interaction with Dlg1 (Dlg1) | interaction with Scribble (Scribble) |
| --- | --- | --- | --- |
| mNeon-RhoG: mNeon-tagged small GTPase RhoG, 1–191 | more broadly localized along the lateral membrane |  |  |
| B1 |  | showed no binding |  |
| B2 |  | able to bind to Dlg1 |  |
| B3 |  |  | abolished the interaction |
| B4 |  |  | completely abolish the interaction |
| B5 |  | still interacted efficiently with Dlg1 | no effect on the ability of SGEF to bind to Scribble |
